# Measured values: ChEMBL document CHEMBL1122917, “Vinblastin-23-oyl amino acid derivatives: chemistry, physicochemical data, toxicity, and antitumor activities against P388 and L1210 leukemias” (J Med Chem, 1985)
# How the values were obtained:
# Type in all cases: functional
# Mus musculus [1] = experiment: Number of survivors of DBA2 mice on 60th day after inoculation with L1210 leukemia cell line intraperitoneally at a dose of 75 mg/kg/day; 0/10; conditions: route intraperitoneal
# Mus musculus [2] = experiment: Number of survivors of DBA2 mice on 60th day after inoculation with L1210 leukemia cell line intravenously at a dose of 65 mg/kg/day; 0/10; conditions: route intravenous
# Mus musculus [3] = experiment: Number of survivors of DBA2 mice on 30th day after inoculation with L1210 leukemia cell line intravenously at a dose of 70 mg/kg/day; 0/10; conditions: route intravenous
# Mus musculus [4] = experiment: Percent increase in life span at dose 50 mg/kg/day in 10 mice implanted with P388 leukemia cell line
# Method in brief: (§1)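 Female DBA2 mice inoculated iv on day 0 with 10^4 P388 cells; single iv treatment on day 1 with drug as sulfate salt in physiological saline. Survival followed; %ILS from all deaths and survivors as (T/C × 100) − 100, maximal MST 30 days; survivors counted on days 30 and 60. Most experiments confirmed three times.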
# Mus musculus [5] = experiment: Percent increase in life span at dose 80 mg/kg/day in 10 mice implanted with P388 leukemia cell line; method in brief: as §1
# Mus musculus [6] = experiment: Percent increase in life span at dose 60 mg/kg/day in 10 mice implanted with P388 leukemia cell line; method in brief: as §1
# Mus musculus [7] = experiment: Number of survivors of DBA2 mice on 30th day after inoculation with L1210 leukemia cell line intravenously at a dose of 65 mg/kg/day; 0/10; conditions: route intravenous
# Mus musculus [8] = experiment: Percent increase in life span of DBA2 mice after inoculation with L1210 leukemia intravenously at a dose of 55 mg/lg per day
# Mus musculus [9] = experiment: Percent increase in life span of DBA2 mice after inoculation with L1210 leukemia intravenously at a dose of 75 mg/kg per day; conditions: route intravenous
# Mus musculus [10] = experiment: Number of survivors on 30th day at dose 60 mg/kg/day in 10 mice implanted with P388 leukemia cell line
# Mus musculus [11] = experiment: Percent increase in life span at dose 55 mg/kg/day in 10 mice implanted with P388 leukemia cell line; method in brief: as §1
# Mus musculus [12] = experiment: Number of survivors of DBA2 mice on 60th day after inoculation with L1210 leukemia cell line intravenously at a dose of 55 mg/kg/day; 0/10; conditions: route intravenous
# Mus musculus [13] = experiment: Number of survivors on 60th day at dose 50 mg/kg/day in 10 mice implanted with P388 leukemia cell line
# Mus musculus [14] = experiment: Number of survivors on 30th day at dose 55 mg/kg/day in 10 mice implanted with P388 leukemia cell line
# Mus musculus [15] = experiment: Number of survivors on 60th day at dose 80 mg/kg/day in 10 mice implanted with P388 leukemia cell line
# Mus musculus [16] = experiment: Number of survivors on 30th day at dose 50 mg/kg/day in 10 mice implanted with P388 leukemia cell line
# Mus musculus [17] = experiment: Number of survivors of DBA2 mice on 60th day after inoculation with L1210 leukemia cell line intraperitoneally at a dose of 70 mg/kg/day; 0/10; conditions: route intraperitoneal
# Mus musculus [18] = experiment: Number of survivors on 60th day at dose 75 mg/kg/day in 10 mice implanted with P388 leukemia cell line
# Mus musculus [19] = experiment: Percent increase in life span of DBA2 mice after inoculation with L1210 leukemia intravenously at a dose of 60 mg/kg per day; conditions: route intravenous
# Method in brief: (§2)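 Female DBA2 mice inoculated iv on day 0 with 10^4 L1210 cells; drugs given iv as sulfate salts in physiological saline, mostly once on day 1. %ILS from all deaths and survivors as (T/C × 100) − 100; survivors scored on days 30 and 60.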
# Mus musculus [20] = experiment: Number of survivors on 30th day at dose 75 mg/kg/day in 10 mice implanted with P388 leukemia cell line
# Mus musculus [21] = experiment: Number of survivors on 30th day at dose 80 mg/kg/day in 10 mice implanted with P388 leukemia cell line
# Mus musculus [22] = experiment: Number of survivors of DBA2 mice on 30th day after inoculation with L1210 leukemia cell line intravenously at a dose of 75 mg/kg/day; 0/10; conditions: route intravenous
# Mus musculus [23] = experiment: Number of survivors of DBA2 mice on 30th day after inoculation with L1210 leukemia cell line intravenously at a dose of 60 mg/kg/day; 0/10; conditions: route intravenous
# Mus musculus [24] = experiment: Percent increase in life span of DBA2 mice after inoculation with L1210 leukemia intravenously at a dose of 70 mg/kg per day; conditions: route intravenous; method in brief: as §2
# Mus musculus [25] = experiment: Percent increase in life span at dose 75 mg/kg/day in 10 mice implanted with P388 leukemia cell line
# Mus musculus [26] = experiment: Percent increase in life span of DBA2 mice after inoculation with L1210 leukemia intravenously at a dose of 65 mg/kg per day; conditions: route intravenous; method in brief: as §2
# Mus musculus [27] = experiment: Number of survivors of DBA2 mice on 60th day after inoculation with L1210 leukemia cell line intravenously at a dose of 60 mg/kg/day; 0/10; conditions: route intravenous
# Mus musculus [28] = experiment: Number of survivors on 60th day at dose 60 mg/kg/day in 10 mice implanted with P388 leukemia cell line; method in brief: as §1
# Mus musculus [29] = experiment: Number of survivors on 60th day at dose 55 mg/kg/day in 10 mice implanted with P388 leukemia cell line
# Mus musculus [30] = experiment: Number of survivors of DBA2 mice on 30th day after inoculation with L1210 leukemia cell line intravenously at a dose of 55 mg/kg/day; 0/10; conditions: route intravenous
compound,measurement,setting,value
CCOC(=O)[C@H](Cc1ccccc1)NC(=O)[C@@]1(O)[C@H](O)[C@]2(CC)C=CCN3CC[C@@]4(c5cc([C@@]6(C(=O)OC)C[C@H]7C[N@](CCc8c6[nH]c6ccccc86)C[C@](O)(CC)C7)c(OC)cc5N(C)[C@@]14C)[C@@H]32,Survivors,Mus musculus [1],0
same,Survivors,Mus musculus [2],0
same,Survivors,Mus musculus [3],0
same,ILS at 50 mg/kg/day,Mus musculus [4],21.5%
same,ILS at 80 mg/kg/day,Mus musculus [5],41.7%
same,ILS at 60 mg/kg/day,Mus musculus [6],13.3%
same,Survivors,Mus musculus [7],0
same,ILS,Mus musculus [8],0%
same,ILS at 75 mg/kg/day,Mus musculus [9],25%
same,Survivors,Mus musculus [10],0
same,ILS at 55 mg/kg/day,Mus musculus [11],36.4%
same,Survivors,Mus musculus [12],0
same,Survivors,Mus musculus [13],1
same,Survivors,Mus musculus [14],1
same,Survivors,Mus musculus [15],0
same,Survivors,Mus musculus [16],1
same,Survivors,Mus musculus [17],0
same,Survivors,Mus musculus [18],0
same,ILS at 60 mg/kg/day,Mus musculus [19],13.9%
same,Survivors,Mus musculus [20],0
same,Survivors,Mus musculus [21],0
same,Survivors,Mus musculus [22],0
same,Survivors,Mus musculus [23],0
same,ILS at 70 mg/kg/day,Mus musculus [24],13%
same,ILS at 75 mg/kg/day,Mus musculus [25],26.6%
same,ILS at 65 mg/kg/day,Mus musculus [26],3.5%
same,Survivors,Mus musculus [27],0
same,Survivors,Mus musculus [28],0
same,Survivors,Mus musculus [29],0
same,Survivors,Mus musculus [30],0
